High-throughput results as filed in PubChem BioAssay.
Compounds with a hit are over-represented: about 3.1% of the library has one in this group of screens.
OX1R antag-1: blocks the human orexin 1 receptor; CHO/OX1R cells, Fluo-8 calcium fluorescence, orexin A; inhibition, % at 5 µM; 330,000 compounds, 0.43% hits;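 active means inhibition above its plate's threshold, mean inhibition of all tested compounds on the plate plus 3 SD, cut at about 37% in these data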;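 further: 0% = orexin A challenge wells and 100% = SB-334867-A antagonist wells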
Target sequence (O43613 whole entry, looked up): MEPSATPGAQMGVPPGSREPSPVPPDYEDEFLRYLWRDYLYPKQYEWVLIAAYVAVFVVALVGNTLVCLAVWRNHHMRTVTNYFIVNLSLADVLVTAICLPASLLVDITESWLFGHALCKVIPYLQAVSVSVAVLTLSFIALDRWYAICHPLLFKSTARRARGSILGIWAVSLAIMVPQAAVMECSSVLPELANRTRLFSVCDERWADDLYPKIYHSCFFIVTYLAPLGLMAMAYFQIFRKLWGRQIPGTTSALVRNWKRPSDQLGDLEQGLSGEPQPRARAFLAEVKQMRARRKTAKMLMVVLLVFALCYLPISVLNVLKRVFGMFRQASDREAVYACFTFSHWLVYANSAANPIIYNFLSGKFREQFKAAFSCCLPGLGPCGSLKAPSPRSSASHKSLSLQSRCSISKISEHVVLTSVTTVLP
GalR3 antagonist: blocks the human galanin receptor 3. AID 651719. O60755. 360,000 compounds, 0.44% hits. inhibition, % at 3 µM. HEK293 GalR3-CNG cAMP membrane potential fluorescence; galR3 body fused to GalR1 C-terminus;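 active means inhibition above the screen-wide average plus 3 SD, cut at about 13% in these data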;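 further: forskolin and galanin both at EC90 stimulate the cells; cAMP rise reported by CNG channel membrane potential dye signal; 0% = forskolin plus galanin with DMSO and 100% = forskolin alone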
CHO parental Ca: counter-screen: ATP calcium response change in parental CHO cells. parental CHO-K1, ATP-induced calcium, Fluo-8 fluorescence. inhibition, % at 5.6 µM. 330,000 compounds, 0.63% hits;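 active means inhibition above that plate's mean sample inhibition plus 3 SD, cut at about 26% in these data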;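 further: 0% = ATP-challenged DMSO wells and 100% = DMSO wells without ATP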
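Assay system: untransfected parental CHO cell line. Also added: ATP agonist challenge. Dosing: one dose, 5.6 µM nominal. Measured by: Fluo-8 fluorescence. Read-out: % inhibition. Benchmarks: ATP wells versus no-ATP DMSO wells. Repeats: no replicates.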
GPR7 antag: blocks human GPR7 receptor signaling. GPR7-expressing cells, fluorescence antagonist assay. inhibition, % at 4.4 µM. 290,000 compounds, 1.1% hits; in the data active means inhibition above about 16%, passing the limit was not always enough;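 further: cells stimulated with the agonist NPW; 0% = agonist with vehicle and 100% = vehicle without agonist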
OX1R antag-2: antagonists of human orexin 1 receptor (OX1R) | O43613 | OX1R-expressing cells, FRET antagonist read-out | inhibition, % at 6.6 µM | 330,000 compounds, 1.8% hits | AID 485270; in the data active means inhibition mostly above about 38%, no sharp cut-off; inactive means mostly below about 40%;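 further: 0% = agonist challenge alone and 100% = reference antagonist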
The depositor's hits bear a star; · = no result shown.

SMILES	OX1R antag-1	GalR3 antagonist	CHO parental Ca	GPR7 antag	OX1R antag-2
Cc1[nH]c2ccc(C(=O)OC(C)C(=O)NCc3ccccc3)cc2c1C (stereo not given)	-21.9	-1.7	-26.7	·	28.1
Cc1cc(-c2ccc(C)c(S(=O)(=O)NCCCN3CCN(c4ccccc4F)CC3)c2)on1	66.8*	-6.8	61.4*	21.3	40.3
CCCCSc1nc(C)cc(C)c1S(=O)(=O)c1ccccc1C	22.6	-1.1	39.0*	-1.5	5.1
COc1ccccc1C(=O)NC1CCCCN(C)C1=O (stereo not given)	·	-6.4	·	·	·
COC(=O)C1=C(C)NC(C)=C(C(=O)OC)C1c1ccc2ccccc2n1	-21.6	-1.5	-18.4	3.8	11.9
O=C(Nc1cccc2c1CCCC2)c1ccccc1Br	13.5	-2.8	44.5*	-12.8	0.3
Cc1cc(C(C)(C)C)c(OC(=O)[C@@H]2OC(c3ccccc3)=C[C@H]2c2ccccc2)c(C(C)(C)C)c1	-11.7	-6.1	-36.0	·	10.0
Brc1ccc(C2=CC(c3cccs3)n3ncnc3N2)cc1 (stereo not given)	32.9	-2.8	41.3*	-2.6	30.7
Cc1cc(NC(=O)c2oc3ccccc3c2C)ccc1-n1cnnn1	-4.7	-5.8	-17.3	-5.0	38.5*
COc1cc2c(cc1OC)[C@@H](NC(=O)c1ccncc1)[C@H](C)[C@H]2c1ccccc1	·	-5.8	·	·	·
Cc1ccc(C)c(S(=O)(=O)N2CCN(c3nc(-c4cccnc4)nc4ccccc34)CC2)c1	31.3	-4.9	-39.3	·	46.8*
CC(C)(C)CC(C)(C)NC(=S)NC1CCN(Cc2ccccc2)CC1	-20.4	-2.7	0.7	27.5*	1.9
O=C(O)c1ccccc1-c1ccc([N+](=O)[O-])cc1Cl	·	-6.3	·	·	·
O=C1C(=O)N(CCN2CCOCC2)C(c2cccnc2)/C1=C(/O)c1ccc(Cl)cc1 (stereo not given)	-11.7	-3.7	4.5	-6.1	15.0
CCCCCCn1nc(C(=O)N(CCCC)c2c(N)n(CCC)c(=O)[nH]c2=O)c2ccccc2c1=O	-31.0	-1.4	-34.1	·	8.9
Cc1cc(C)c2cc(C#N)c(NCCOC(=O)c3ccccc3C)nc2c1	-0.4	4.1	-41.8	-17.1	36.5*
CCOc1ccc(-c2c(=O)n(OCc3ccccn3)c3ccccc3[n+]2[O-])cc1	5.4	0.8	-8.0	-7.7	61.8*
C[C@@H]1NC(=O)c2cc([N+](=O)[O-])cc(I)c2OCC[C@@H](C(=O)NC(CC(=O)O)C(N)=O)NC(=O)[C@H](CCC(=O)O)NC1=O (stereo not given in full)	-1.9	·	-7.2	-1.3	61.8*
O=C(Nc1c2ccccc2nc2ccccc12)C(Cl)(Cl)Cl	1.1	·	1.1	-10.7	69.3*
CC(C)C[C@H](NC(=O)c1nc[nH]c1C(=O)NCCCCCNC(=O)OC(C)(C)C)C(=O)OCc1ccccc1	-3.5	-8.3	11.3	-28.2	17.6
COC(=O)c1ccc(OCC(=O)c2ccccc2OC)cc1	-22.0	-2.8	-32.4	-9.2	45.3*
O=C(Nc1nc2cc3c(cc2s1)OCCO3)c1cccs1	12.0	0.5	7.4	-25.1	65.6*
CC(=O)N(C)c1ccc(N=Nc2c(C)[nH]n(C(N)=S)c2=O)cc1	-0.6	-1.9	-1.2	-3.0	55.9*
O=C(N[C@H](Cc1ccccc1)C(=O)NC1CCCCC1)[C@H]1O[C@@H](n2ccc(=O)[nH]c2=O)[C@H](O)[C@@H]1O	·	-3.0	·	·	·
CCOC(=O)c1cc2cc3ccccc3cc2[nH]1	-7.8	-5.5	6.5	5.6	37.6*
SMILES	OX1R antag-1	GalR3 antagonist	CHO parental Ca	GPR7 antag	OX1R antag-2
COc1ccc(/C=C2\CCc3c2nc2ccccc2c3C(=O)O)cc1OC	0.3	0.1	6.6	-2.2	75.2*
Cc1cc(C)cc(N=C2NC(=O)/C(=C/c3cccs3)S2)c1	-32.4	-5.8	-20.3	-10.6	25.5
O=C(N[C@@H](Cc1cccnc1)C(=O)N1CCC[C@H]1C(=O)NCc1ccccc1)c1ccc(Cl)cc1Cl	·	-3.0	·	·	·
Cc1nn2c(NCCCN(C)C)c3c(nc2c1-c1ccccc1)CCC3	-35.9	-5.8	-16.1	0.4	9.9
O=C(Nc1ccc(SC(F)F)cc1)c1ccc2nccnc2c1	85.6*	-4.7	51.9*	-2.1	51.8*
COCCN1C(=O)[C@H]2C[C@@]13O[C@H](c1ccccn1)N=C3CC1c3ccccc3C[C@@]12C (stereo not given in full)	·	-5.7	·	·	·
CC(C)CN(C(=O)COC(=O)c1ccc(Br)cc1)c1c(N)n(Cc2ccccc2)c(=O)[nH]c1=O	-32.7	-0.3	-19.2	·	15.6
O=S(=O)(c1ccc(Cl)cc1)N1CCN(C2CCN(Cc3ccccc3)CC2)CC1	-34.2	-3.6	-13.9	0.4	9.3
COc1ccc2nc(Nc3ccccc3OC)sc2c1	-32.1	5.0	-11.9	0.1	14.0
CCc1cccc2c(C(=O)C(NC(C)CC)c3ccccc3)c[nH]c12 (stereo not given)	-9.7	-10.3	-16.0	10.8	22.6
CN(C)S(=O)(=O)c1ccc(Cl)c(C(=O)Nc2ccccc2[N+](=O)[O-])c1	-27.2	-0.1	-12.6	-6.9	43.9
O=C1NC(=Nc2ccc3ccccc3c2)S/C1=C/c1ccco1	5.4	-5.4	-13.5	-3.7	42.4*
O=C(NCCN1C(=O)S/C(=C\c2ccc(OC(F)F)cc2)C1=O)C1=COCCO1	-29.1	·	-29.6	·	27.9
NC(=O)[C@@H]1CCCNc2c(I)cc([N+](=O)[O-])cc2C(=O)N[C@@H](CCC(=O)O)C(=O)N[C@@H](CO)C(=O)N1	-7.8	·	-8.9	-8.7	67.5*
O=C(Nc1nnc(-c2ccco2)o1)c1ccc([N+](=O)[O-])s1	-7.0	1.1	-6.8	-14.2	66.0*
CSc1ccccc1NC(=O)CN(C)C(=O)COc1cccc2cccnc12	-4.2	-6.7	-9.8	·	32.1*
CC1CCC2(CC1)NC(=O)N(CC(=O)NCc1ccc(Cl)cc1)C2=O (stereo not given)	-25.1	3.7	-22.8	·	3.1
S=c1[nH]nc(-c2ccncc2)n1/N=C/c1cn(-c2ccccc2)nc1-c1ccccc1	-58.5	4.0	-67.9	-13.4	52.1*
C[n+]1ccc(/C=C/c2ccccc2O)c2ccccc21	-15.2	-3.1	-9.5	4.0	71.6*
CN(CC(=O)Nc1cccc(S(=O)(=O)N2CCCC2)c1)CC(=O)Nc1ccc(Cl)c(C(F)(F)F)c1	-2.9	-2.1	53.6*	·	13.8
Cc1nc2ccc(S(=O)(=O)Nc3cccc(-c4nc5cccnc5s4)c3C)cc2s1	-10.4	·	31.8*	-1.6	25.5
O=[N+]([O-])c1ccc2c(c1)S(=O)c1ccccc1-2 (stereo not given)	-5.6	0.0	-28.1	-15.0	75.0*
CC1CCCCN1C(=O)COC(=O)c1cc(Cl)c2c(c1)OCO2 (stereo not given)	·	-2.5	·	·	·
COC(=O)c1cc(C)c(C)cc1NC1OC(CO)C(O)C1O (stereo not given)	·	0.7	·	·	·
O=C(NCCCN=C1NS(=O)(=O)c2ccccc21)c1ccc(F)cc1	9.4	-0.9	-4.9	-12.6	17.7
CCN1CCN(C(=O)c2cc3cc([N+](=O)[O-])ccc3oc2=O)CC1	-13.8	1.9	2.8	-4.5	47.0
O=c1ccn([C@@H]2O[C@H](CNCc3ccc(-c4cc(C(F)(F)F)ccc4Cl)o3)[C@@H](O)[C@H]2O)c(=O)[nH]1	·	2.3	·	·	·
Cc1nc(N2CCN(C)CC2)c2sc(=S)n(-c3ccccc3)c2n1	-24.0	2.6	-7.1	-0.3	8.5
